Data as given in ChEMBL document CHEMBL2321875 (J Med Chem, 2013).
Active and inactive are the calls of the source. No cut-off for these calls is given here.

Columns and labels:
[1] = biological target: T1, Protein-serine O-palmitoleoyltransferase porcupine (Mus musculus, UniProt Q9JJJ7); experiment: Inhibition of porcupine-mediated Wnt signalling in mouse L cells after 24 hrs by SuperTopflash reporter assay; type: cell-based
T1 sequence (Q9JJJ7 whole entry): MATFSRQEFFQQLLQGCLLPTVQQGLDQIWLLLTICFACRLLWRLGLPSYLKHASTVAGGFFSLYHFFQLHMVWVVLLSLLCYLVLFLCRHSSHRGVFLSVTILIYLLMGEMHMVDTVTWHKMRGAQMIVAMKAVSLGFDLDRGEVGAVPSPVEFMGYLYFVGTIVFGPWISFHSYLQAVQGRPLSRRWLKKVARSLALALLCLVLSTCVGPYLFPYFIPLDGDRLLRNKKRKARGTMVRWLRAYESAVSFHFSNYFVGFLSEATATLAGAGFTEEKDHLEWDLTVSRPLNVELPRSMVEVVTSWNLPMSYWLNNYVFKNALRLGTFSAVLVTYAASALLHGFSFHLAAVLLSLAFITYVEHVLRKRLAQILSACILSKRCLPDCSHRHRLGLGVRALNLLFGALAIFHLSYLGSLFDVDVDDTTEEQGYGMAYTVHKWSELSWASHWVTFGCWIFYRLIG

[2] = system: Danio rerio; experiment: In vivo inhibition of porcupine in zebrafish embryos assessed as inhibition of Wnt/beta-casein-mediated posterior axis formation at 1 to 5 uM applied in aquarium water by mCherry-based reporter gene assay; type: functional, organism-based; conditions: in the assay text read “beta-catenin” for “beta-casein”
How it was run: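 Zebrafish embryos carrying an mCherry-based Wnt/β-catenin signaling reporter were exposed to increasing concentrations of compound in the aquarium water. Whole-animal fluorescence intensity was quantified, and posterior axis formation was scored.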

[3] = system: Danio rerio; experiment: In vivo inhibition of porcupine in juveline stage of zebrafish assessed as inhibition of Wnt-mediated tail fin regeneration at 5 uM; type: functional, organism-based
[4] = Half life in ICR/CD-1 mouse liver S9 fraction at 2 uM by LC-MS/MS analysis; type: ADME, subcellular
[5] = Half life in rat plasma at 2 uM; type: ADME, cell-free
[6] = Half life in mouse plasma at 2 uM; type: ADME, cell-free
[7] = biological target: T2, Protein-serine O-palmitoleoyltransferase porcupine (Homo sapiens) (UniProt Q9H237); experiment: Inhibition of porcupine-mediated phosphorylation of dishevelled 2 in HEK293 cells at 2.5 uM; type: cell-based
T2 sequence (whole entry): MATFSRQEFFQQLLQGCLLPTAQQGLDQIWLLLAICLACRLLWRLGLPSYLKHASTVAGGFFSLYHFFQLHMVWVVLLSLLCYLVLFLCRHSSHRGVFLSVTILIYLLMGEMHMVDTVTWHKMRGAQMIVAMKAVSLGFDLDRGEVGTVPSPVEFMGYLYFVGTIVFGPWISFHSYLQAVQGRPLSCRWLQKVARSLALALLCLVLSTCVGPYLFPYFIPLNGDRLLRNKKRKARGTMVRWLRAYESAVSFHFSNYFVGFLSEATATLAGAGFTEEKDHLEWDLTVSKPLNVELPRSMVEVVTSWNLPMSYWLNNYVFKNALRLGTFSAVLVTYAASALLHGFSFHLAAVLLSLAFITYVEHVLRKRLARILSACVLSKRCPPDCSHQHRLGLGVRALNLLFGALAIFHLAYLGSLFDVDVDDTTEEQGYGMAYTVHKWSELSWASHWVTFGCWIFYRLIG

[8] = biological target: T3, Protein-serine O-palmitoleoyltransferase porcupine (Mus musculus) (UniProt Q9JJJ7); experiment: Inhibition of porcupine in E11.5 mouse embryo kidney assessed as inhibition of Wnt-mediated branching morphogenesis at 10 to 50 nM measured every 24 hrs by fluorescent stereoscopic analysis relative to control
T3 sequence (whole entry): T1 sequence (Q9JJJ7 whole entry)
How it was run: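 Kidneys from E11.5 Hoxb7Cre;RosaTomato mouse embryos were cultured at the air/media interface in media containing 1 nM to 1 μM compound, with DMSO controls. Media was replaced and fluorescent stereoscope images were taken every 24 h. The read-out was the fold increase in ureteric bud tip number from 0 to 48 h, compared by Student t test.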

EC50 [1] [nM]	Structure (SMILES)	other results
1000	CCOc1ccc(NC(=O)CSc2nc3c(c(=O)n2-c2ccccc2)SCC3)cc1	
15	O=C(CSc1nc2c(c(=O)n1-c1ccccc1)SCC2)Nc1ncc(-c2ccccc2)cn1	
120	COc1ccc(-n2c(SCC(=O)Nc3nc4ccc(OC)cc4s3)nc3c(c2=O)SCC3)cc1	
0.45	O=C(CSc1nc2c(c(=O)n1-c1ccccc1)SCC2)Nc1ccc(-c2cccnc2)cc1	
> 25000	O=C(CNC(=O)c1nn(-c2ccccc2)c(=O)c2ccccc12)Nc1nccs1	
> 25000	COc1ccc2nc(NC(=O)CNC(=O)c3ccc(=O)n(-c4ccccc4)c3)sc2c1	
50	COc1ccccc1-n1c(SCC(=O)Nc2nc3ccc(Cl)cc3s2)nc2c(c1=O)SCC2	
> 1000	CN(C)c1ccc(NC(=O)CSc2nc3c(c(=O)n2-c2ccccc2)SCC3)cc1	
> 5000	O=C(CSc1nc2c(c(=O)n1-c1ccccc1)SCC2)Nc1cccc(-c2ccccc2)c1	
300	CCOC(=O)c1ccc(NC(=O)CSc2nc3c(c(=O)n2-c2ccccc2)SCC3)cc1	
240	O=C(CNC(=O)c1nn(-c2ccccc2)c(=O)c2ccccc12)Nc1nc2ccc([N+](=O)[O-])cc2s1	
> 25000	CCOC(=O)c1ccc2nc(NC(=O)CNC(=O)c3nn(-c4ccccc4)c(=O)c4ccccc34)sc2c1	
250	COc1ccc2nc(NC(=O)CSc3nc4c(c(=O)n3-c3ccc(F)cc3)SCC4)sc2c1	
0.5	O=C(CSc1nc2c(c(=O)n1-c1ccccc1)SCC2)Nc1ccc(-c2ccccc2)cn1	inhibition [2]: Active; inhibition [3]: Active; half-life at 2 µM [4]: 26 min; half-life at 2 µM [5]: 190 min; half-life at 2 µM [6]: 2 min; inhibition [7]: Active; inhibition [8]: Active
25	COc1ccc(-n2nc(C(=O)NCC(=O)Nc3nc4ccc(C)cc4s3)c3ccccc3c2=O)cc1	
3.5	O=C(CSc1nc2c(c(=O)n1-c1ccccc1)SCC2)Nc1ccc(-c2ccco2)cn1	
25	COc1ccccc1-n1c(SCC(=O)Nc2nc3ccc(C)cc3s2)nc2c(c1=O)SCC2	
2	O=C(CSc1nc2c(c(=O)n1-c1ccccc1)SCC2)Nc1ccc(-c2ccsc2)cn1	
210	COc1ccc2nc(NC(=O)CNC(=O)c3nn(-c4ccccc4)c(=O)c4ccccc34)sc2c1	
1.5	O=C(CSc1nc2c(c(=O)n1-c1ccccc1)SCC2)Nc1ncc(-c2ccoc2)cn1	
0.3	O=C(CSc1nc2c(c(=O)n1-c1ccccc1)SCC2)Nc1ccc(-c2cccs2)cn1	inhibition [2]: Active

EC50 [1] [nM]	Structure (SMILES)	other results
0.3	O=C(CSc1nc2c(c(=O)n1-c1ccccc1)SCC2)Nc1ccc(-c2ccccc2)nc1	
3	O=C(CSc1nc2c(c(=O)n1-c1ccccc1)SCC2)Nc1ccc(-c2ccncc2)cc1	
35	COc1ccc(-n2c(SCC(=O)Nc3nc4ccc(Cl)cc4s3)nc3c(c2=O)SCC3)cc1	
30	O=C(CNC(=O)c1nn(-c2ccccc2)c(=O)c2ccccc12)Nc1nc2ccc(Cl)cc2s1	
110	O=C(CNC(=O)c1nn(-c2ccccc2)c(=O)c2ccccc12)Nc1nc2ccc(C(F)(F)F)cc2s1	
30	O=C(CSc1nc2c(c(=O)n1-c1ccccc1)SCC2)Nc1ccc(N2CCCCC2)cc1	
30	Cc1ccc2nc(NC(=O)CSc3nc4c(c(=O)n3-c3ccccc3)SCC4)sc2c1	
90	COc1ccc2nc(NC(=O)CNC(=O)c3nn(-c4ccccc4OC)c(=O)c4ccccc34)sc2c1	
40	Cc1ccc2nc(NC(=O)CSc3nc4c(c(=O)n3-c3ccc(F)cc3)SCC4)sc2c1	
1.5	O=C(CSc1nc2c(c(=O)n1-c1ccccc1)SCC2)Nc1ccc(-c2ccoc2)cn1	inhibition [2]: inactive
470	O=C(CNC(=O)c1nn(-c2ccccc2)c(=O)c2ccccc12)Nc1nc2ccc(F)cc2s1	
175	O=C(CSc1nc2c(c(=O)n1-c1ccc(F)cc1)SCC2)Nc1nc2ccc(Cl)cc2s1	
1	O=C(CSc1nc2c(c(=O)n1-c1ccccc1)SCC2)Nc1ccc(-c2cccnc2)cn1	
90	COc1ccc2nc(NC(=O)CNC(=O)c3nn(-c4ccc(F)cc4)c(=O)c4ccccc34)sc2c1	
30	COc1ccccc1-n1c(SCC(=O)Nc2nc3ccc(C(F)(F)F)cc3s2)nc2c(c1=O)SCC2	
4	O=C(CSc1nc2c(c(=O)n1-c1ccccc1)SCC2)Nc1ccc(-c2ccccn2)cc1	
15	Cc1ccc2nc(NC(=O)CSc3nc4c(c(=O)n3C)SC(C)C4)sc2c1 (stereo not drawn)	
100	O=C(CSc1nc2c(c(=O)n1-c1ccc(F)cc1)SCC2)Nc1nc2ccc(C(F)(F)F)cc2s1	
50	COc1ccc2nc(NC(=O)CSc3nc4c(c(=O)n3-c3ccccc3OC)SCC4)sc2c1	
60	COc1ccc(-n2nc(C(=O)NCC(=O)Nc3nc4ccc(OC)cc4s3)c3ccccc3c2=O)cc1	
4000	CCn1c(SCC(=O)Nc2nc3ccccc3s2)nc2c(c1=O)SC(C)C2 (stereo not drawn)	

EC50 [1] [nM]	Structure (SMILES)	other results
40	O=C(CSc1nc2c(c(=O)n1-c1ccccc1)SCC2)Nc1nc2ccc(Cl)cc2s1	
> 1000	CC(=O)c1ccc(NC(=O)CSc2nc3c(c(=O)n2-c2ccccc2)SCC3)cc1	
55	O=C(CSc1nc2c(c(=O)n1-c1ccccc1)SCC2)Nc1ncc(-c2ccccc2)s1	
2600	O=C(CNC(=O)c1nn(-c2ccccc2)c(=O)c2ccccc12)Nc1nc2ccccc2s1	
> 5000	O=C(CSc1nc2c(c(=O)n1-c1ccccc1)SCC2)Nc1ccccc1-c1ccccc1	
100	Cc1ccc2nc(NC(=O)CNC(=O)c3nn(-c4ccc(F)cc4)c(=O)c4ccccc34)sc2c1	
> 25000	O=C(CNC(=O)c1nn(-c2ccc(F)cc2)c(=O)c2ccccc12)Nc1nc2ccccc2s1	
40	COc1ccc2nc(NC(=O)CSc3nc4c(c(=O)n3-c3ccccc3)SCC4)sc2c1	
100	COc1ccc(-n2c(SCC(=O)Nc3nc4ccc(C(F)(F)F)cc4s3)nc3c(c2=O)SCC3)cc1	
25000	COc1ccc(-n2nc(C(=O)NCC(=O)Nc3nc4ccccc4s3)c3ccccc3c2=O)cc1	
3.5	O=C(CSc1nc2c(c(=O)n1-c1ccccc1)SCC2)Nc1ncc(-c2ccco2)cn1	
580	COc1ccc2nc(NC(=O)CSc3nc4c(c(=O)n3-c3ccccc3)SCC4)ccc2c1	
90	O=C(CNC(=O)c1nn(-c2ccc(F)cc2)c(=O)c2ccccc12)Nc1nc2ccc(C(F)(F)F)cc2s1	
10000	COc1ccccc1-n1nc(C(=O)NCC(=O)Nc2nc3ccccc3s2)c2ccccc2c1=O	
5.5	O=C(CSc1nc2c(c(=O)n1-c1ccccc1)SCC2)Nc1ccc(-c2cncnc2)cn1	inhibition [2]: inactive
40	O=C(CSc1nc2c(c(=O)n1-c1ccccc1)SCC2)Nc1nc2ccc(C(F)(F)F)cc2s1	
25	O=C(CNC(=O)c1nn(-c2ccc(F)cc2)c(=O)c2ccccc12)Nc1nc2ccc(Cl)cc2s1	
350	O=C(CSc1nc2c(c(=O)n1-c1ccccc1)SCC2)Nc1nc(-c2ccccc2)cs1	
15	COc1ccc(-n2nc(C(=O)NCC(=O)Nc3nc4ccc(Cl)cc4s3)c3ccccc3c2=O)cc1	
0.75	O=C(CSc1nc2c(c(=O)n1-c1ccccc1)SCC2)Nc1ccc(-c2ccccc2)cc1	
35	Cc1ccc2nc(NC(=O)CNC(=O)c3nn(-c4ccccc4)c(=O)c4ccccc34)sc2c1	
